UHRF1 binding = UHRF1 methylated DNA binding inhibitors, primary screen, counter-screen for MBD2 inhibitor project, biochemical, TR-FRET, human UHRF1, single concentration; inhibition, % at 4.4 µM; UHRF1 binding to methylated oligo; 0.75% of 370,000 active; AID 687016, 2013; E3 ubiquitin-protein ligase UHRF1 (Homo sapiens), Q96T88; in the data active = inhibition above about 21%;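 also: UHRF1 SRA domain binding a hemimethylated CpG hairpin DNA probe; 0% = median of test compound wells and 100% = reference inhibitor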
Target sequence (Q96T88 whole entry, looked up, the tested form may be a part): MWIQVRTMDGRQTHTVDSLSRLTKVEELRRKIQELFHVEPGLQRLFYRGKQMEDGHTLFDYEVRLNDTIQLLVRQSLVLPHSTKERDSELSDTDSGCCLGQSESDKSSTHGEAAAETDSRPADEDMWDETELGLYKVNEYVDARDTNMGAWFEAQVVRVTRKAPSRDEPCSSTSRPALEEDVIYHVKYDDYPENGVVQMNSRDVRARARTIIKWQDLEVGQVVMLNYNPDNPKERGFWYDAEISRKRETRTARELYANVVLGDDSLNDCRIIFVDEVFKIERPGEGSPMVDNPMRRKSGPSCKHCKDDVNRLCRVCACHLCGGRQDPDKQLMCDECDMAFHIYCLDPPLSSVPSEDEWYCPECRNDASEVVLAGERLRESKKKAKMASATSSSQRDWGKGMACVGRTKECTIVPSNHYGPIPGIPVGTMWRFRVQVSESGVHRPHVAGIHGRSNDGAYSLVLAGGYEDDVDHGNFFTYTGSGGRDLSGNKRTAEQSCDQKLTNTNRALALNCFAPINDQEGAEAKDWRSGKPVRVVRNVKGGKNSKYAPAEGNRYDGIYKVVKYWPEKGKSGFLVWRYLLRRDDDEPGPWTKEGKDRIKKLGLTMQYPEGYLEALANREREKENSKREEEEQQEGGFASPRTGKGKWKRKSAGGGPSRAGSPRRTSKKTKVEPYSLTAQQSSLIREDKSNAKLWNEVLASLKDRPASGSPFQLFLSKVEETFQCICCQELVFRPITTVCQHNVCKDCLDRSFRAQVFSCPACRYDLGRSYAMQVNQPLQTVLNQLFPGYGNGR
ABHD5-PLIN5 inh = ABHD5-PLIN5 interaction inhibitors, primary screen, cell lysate, split luciferase complementation, luminescence | Split G. princeps luciferase complementation, 4 h | inhibition, % at 4 µM | Perilipin-5 (Homo sapiens) + 1-acylglycerol-3-phosphate O-acyltransferase ABHD5 (Homo … | 0.78% of 360,000 active | AID 602281, 2012;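 active = inhibition above the mean inhibition across every tested compound plus 3 SD, cut at about 22% in these data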;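 also: 0% = DMSO only wells and the 100% control is not disclosed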
RBBP9 inhibitor = human RBBP9 inhibitors, primary screen, biochemical, fluorescence polarization, FP-Rh probe, HTS; Serine hydrolase RBBP9 (Homo sapiens), O75884; 0.2% of 220,000 active; AID 1515, 2009; recombinant RBBP9; inhibition, % at 7.94 µM;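 active = inhibition above the campaign mean of all tested compounds plus 3 SD, cut at about 14% in these data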;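 also: plate controls were DMSO wells with RBBP9 for no effect and wells lacking RBBP9 protein for full effect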
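Assay system: recombinant human RBBP9; Reagent: Serine-hydrolase probe FP-Rh, 375 nM pre-mixing; Doses: 7.94 µM single dose, 0.794% DMSO; Incubation: 30 min then 45 min, 25 °C; Detection: fluorescence polarization (mP), excitation 525 nm, emission 598 nm; Evaluation: percent inhibition from mP, scaled between DMSO and no-protein wells.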
PRMT1 inh = PRMT1 methyltransferase inhibitors, primary screen, biochemical, fluorescence polarization. AID 652257, 2013. 1.3% of 370,000 active. inhibition, % at 2.79 µM. recombinant PRMT1, activity-based probe fluorescence polarization;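 active = inhibition above about 21% made by adding two undisclosed values, limit read from the data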
MBD2 inh = inhibitors of MBD2 binding to methylated DNA, primary screen, biochemical, TR-FRET, DNA-binding domain, human. MBD2 binding to methylated oligonucleotide. 0.31% of 370,000 active. inhibition, % at 4.4 µM. AID 686964, 2013; in the data active = inhibition above about 13%
LEDGF integ inh = blockers of LEDGF/p75-dependent integrase strand transfer – biochemical, TR-FRET, high throughput, primary screen; HIV-1 integrase (with human LEDGF/p75); TR-FRET IN-LEDGF/p75 DNA integration, Eu/Cy5; inhibition, % at 3.7 µM; 0.64% of 370,000 active;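 active = inhibition above the screen-wide mean plus 3 SD, cut at about 13% in these data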;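 also: signal is the Cy5 over europium emission ratio at 671 and 618 nm; 0% = plate median of compound wells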
PRMT1 confirm = PRMT1 methyltransferase inhibitors, confirmation, biochemical, fluorescence polarization, triplicate. shares compounds with PRMT1 inh. recombinant His-PRMT1, activity-based probe fluorescence polarization. inhibition, % at 2.79 µM. 42% of 3,300 active. AID 687036, 2013;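 active = mean inhibition across replicates above the hit cutoff derived for the earlier primary screen, cut at about 22% in these data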
* marks the source's active call; other numbers are inactive results; . = not tested or not shown. A selection: hits, their analogues and other compounds. The true share with any hit is near 3.1%.

SMILES | UHRF1 binding | ABHD5-PLIN5 inh | RBBP9 inhibitor | PRMT1 inh | MBD2 inh | LEDGF integ inh | PRMT1 confirm
COC(=O)c1ccc(Sc2ccc(C)cc2)c(N)c1 | -3.8 | -8.2 | 11.3 | 0.5 | -3.0 | 0.1 | .
CC(C)(CNC(=O)c1cccc(S(=O)(=O)Nc2ccc(SC(F)F)cc2)c1)N1CCOCC1 | -1.2 | -9.7 | . | 46.1* | 3.6 | -5.3 | 65.7*
O=C(O)CCCC[n+]1ccccc1 | 1.4 | . | . | 5.3 | -0.7 | -0.5 | .
CNC(=O)c1nnsc1S(=O)(=O)c1ccc(Cl)cc1 | -2.8 | 74.5* | -14.3 | 77.9* | -3.3 | 0.6 | 72.1*
O=C(NC(CC1=CCCCC1)c1ccc2ccccc2c1)C(F)(F)F (stereo not drawn) | -2.8 | . | . | -1.8 | -6.7 | -3.1 | .
Cc1cccc2sc(N(CCCN(C)C)C(=O)c3ccc4ncsc4c3)nc12 | -0.4 | 11.8 | . | 29.1* | -1.4 | 0.3 | 10.7
CC(=O)N1CCN(C(=O)c2ccc3oc(CCCc4ccccc4)nc3c2)CC1 | -0.4 | -2.3 | . | 1.5 | -2.0 | -6.5 | .
COC(=O)C1CN(C2CCCC2)CCS(=O)(=O)N1Cc1ccc(Cl)cc1 (stereo not drawn) | 0.9 | . | . | 1.4 | 0.7 | -3.6 | .
Cc1cc(Cl)ccc1NC(=O)/N=C1/NC(=O)CS1 | 5.5 | -4.0 | . | 0.5 | 1.4 | -1.6 | .
COc1ccc(CNC(=O)COC(=O)c2cc(-c3ccco3)nc3ccccc23)cc1 | . | . | -5.1 | . | . | . | .
CCN(CC)c1ccc(/C=C(/C#N)c2nc3ccccc3[nH]2)c(OC(C)C)c1 | -6.2 | 1.2 | 1.2 | 40.7* | 3.2 | 0.4 | 12.6
N#Cc1cc2c([nH]c1=S)CCCC2 | 0.1 | -4.3 | -2.3 | 32.4* | 3.9 | -4.2 | 12.3
Cc1ccc(-n2c(C)cc(/C=C3\SC(=O)NC3=O)c2C)cc1 | 3.4 | -7.0 | . | 0.4 | 1.4 | -3.3 | .
CCN(CC(=O)NCc1cccs1)CC(=O)Nc1cccc(S(N)(=O)=O)c1 | -3.6 | -5.0 | . | 43.8* | -1.4 | 0.8 | -3.3
O=C(O)CCS(=O)(=O)c1cc(Br)cc2c1N(C(=O)C1CC1)CC2 | -1.1 | -1.7 | 0.2 | -7.8 | 1.2 | 2.0 | .
C=CCN1C(=O)[C@@H](CC(=O)NCc2ccccc2)[C@]2(C(=O)OC)CCCCC=C12 | 2.9 | . | . | -3.3 | 1.9 | 4.3 | .
C[C@H](CO)N1C[C@H](C)[C@H](CN(C)S(=O)(=O)c2cccc(F)c2)OCc2ccccc2-c2c(n(C)c3ccccc23)C1=O | 0.3 | 4.6 | . | 33.8* | -1.1 | -3.1 | -0.6
Cn1cc(P(=S)(N2CCOCC2)N2CCOCC2)cc1P(=O)(N1CCOCC1)N1CCOCC1 | 2.7 | -6.4 | -3.7 | 40.5* | -4.3 | 7.6 | 6.0
CCc1ccc2nc(N(CCN(C)C)C(=O)c3ccc4ncsc4c3)sc2c1 | 4.5 | -14.6 | . | 42.6* | 5.1 | -2.5 | 2.8
CNc1nc(N)c([N+](=O)[O-])c(Nc2cccc(Br)c2)n1 | 0.1 | . | . | -1.5 | -3.0 | 0.5 | .
CCOC(=O)C1(Cc2cccc(OC)c2)CCN(C/C=C/c2ccc(OC)cc2)CC1 | 1.6 | -2.1 | -5.0 | 3.5 | 9.6 | -0.1 | .
CCn1c2c(n(C(C)=O)c1=O)C[C@@H](c1ccccc1)[C@@H](C)[C@@H](C(=O)N1CCCC1)C2 | -1.0 | . | . | 0.3 | -2.6 | 2.3 | .
COc1ccc(S[C@]2(C(=O)N3CCCC3)CC(=O)N(C(=O)c3ccccc3)[C@@H]2c2ccc(OC)cc2)cc1 | 5.9 | . | . | 73.7* | -4.1 | 2.0 | 72.6*
O=C(NC1CCCCN(Cc2ccc(Cl)cc2)C1=O)C1C2CC3CC(C2)CC1C3 (stereo not drawn) | 2.1 | . | . | 1.9 | 0.5 | -0.5 | .
S=c1[nH]nc(-c2ccco2)n1/N=C/C(Cl)=C/c1ccccc1 | -0.3 | 8.8 | -0.5 | 25.6* | -0.5 | -2.8 | 20.0
SMILES | UHRF1 binding | ABHD5-PLIN5 inh | RBBP9 inhibitor | PRMT1 inh | MBD2 inh | LEDGF integ inh | PRMT1 confirm
O=C(NC(=S)Nc1cccc(S(=O)(=O)NC2=NCCC2)c1)c1cc(-c2ccco2)nc2ccccc12 | 4.2 | 11.6 | -0.1 | 31.9* | 2.3 | 8.1 | 13.2
CCN1CCN(Cc2ccc(NC(=O)c3ccc(C)c(NC(=O)c4ccc5n[nH]nc5c4)c3)cc2C(F)(F)F)CC1 | -0.2 | -1.6 | . | 1.1 | -1.3 | 0.6 | .
Clc1ccccc1Cn1ccc2ccc(-c3ccc4ccn(Cc5ccccc5Cl)c4c3)cc21 | 1.5 | . | . | 5.2 | -0.9 | -2.1 | .
CC1CCCN(c2cccc3c2S(=O)(=O)N(Cc2cccc(F)c2)[C@@H](C)[C@H](c2ccccc2)O3)C1 (stereo partly drawn) | 1.9 | . | . | -1.9 | -4.2 | -2.6 | .
O=C(Nc1ccccc1)Nc1nc2ncccn2c1-c1ccc(C(F)(F)F)cc1 | 3.4 | . | . | 2.9 | 2.5 | -1.8 | .
NCCS | 1.8 | -44.6 | -2.1 | 41.9* | 0.0 | -2.2 | 31.6*
Nc1[nH]c(C(=O)c2ccc(Cl)cc2)c(-c2ccc(Br)cc2)c1C(=O)c1c[nH]c2ccc(F)cc12 | 2.7 | . | . | 2.7 | 6.5 | -0.9 | .
CN(C(=O)CN1CCCCCC1)c1c(N)n(Cc2ccccc2)c(=O)[nH]c1=O | 1.4 | 3.3 | . | 7.7 | 5.4 | 3.4 | .
C=CCn1c2ccccc2c2n[nH]c(=S)nc21 | 0.0 | -7.5 | . | 29.5* | -0.8 | 1.6 | 4.9
CCCCCOc1ccc(/C=N/NC(=O)CSc2nnc(-c3ccc(OC)cc3)n2-c2ccc(C)cc2)cc1 | -2.0 | . | . | -2.0 | -2.1 | -1.3 | .
Cc1ccc(C(=O)Nc2ncc3c(n2)CC(c2ccco2)CC3=O)cc1 (stereo not drawn) | 2.8 | 17.5 | -7.3 | 33.2* | 5.4 | 3.2 | 3.6
O=C(O)Cn1c2ccccc2c2n[nH]c(=S)nc21 | -3.4 | -5.0 | . | 41.6* | -2.0 | 4.7 | 84.7*
CCC(=O)NNc1nc2c(F)cccc2s1 | 0.3 | -3.1 | 2.2 | 48.6* | 0.2 | 1.1 | -0.4
Oc1ccc(-c2cn3c(n2)SCC3)cc1 | -0.9 | -0.1 | -2.3 | 4.7 | -1.1 | -2.8 | .
